Source: PubChem (several laboratories)
CRFR2-BP antag – antagonists of CRF-binding protein/CRF-R2 receptor complex. 350,000 compounds, 0.59% hits. inhibition, % at 11.8 µM. HEK293 CRF-R2/CRF-BP, CRF-induced calcium fluorescence. AID 588475;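 active = inhibition of the ligand-induced calcium signal above about 50% at the single tested concentration, limit read from the data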
TMEM16A inh – blocks the mouse calcium-activated chloride channel TMEM16A. HEK293 TMEM16A/YFP iodide influx fluorescence, ionomycin. Q8BHY3. 310,000 compounds, 1.2% hits. normalized B-score (activity score, 25-100; higher = stronger inhibition) at 10 µM. AID 588511;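 active = ratio plate-corrected score three or more library SD toward inhibition, starting fluorescence score within five deviations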;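 also: score derived from kinetic fluorescence span divided by baseline fluorescence per well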
TAAR1 antag – human TAAR1 antagonism; inhibition, % at 3 µM; 360,000 compounds, 1.5% hits; CHO RD-HGA16 TAAR1, Fluo-8 calcium fluorescence, antagonist; AID 624466;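 active = inhibition above a per-plate cutoff, the mean inhibition of test compounds on that plate plus 3 SD, cut at about 49% in these data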;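 also: 0% = DMSO plus EC80 beta-PEA response and 100% = DMSO alone without agonist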
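Test system: CHO RD-HGA16 cells bearing hTAAR1 | Reagent: β-PEA, EC80 | Compound dosing: 3 µM, single point | Schedule: Dye loading 75 min at 37 °C, then 30 min room temperature | Signal: Calcium fluorescence with Fluo-8 | Evaluation: Percent inhibition of PEA-evoked calcium signal, max/basal emission ratio | Control set: DMSO-only wells and EC80 β-PEA-stimulated wells | Repeats: Singlicate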
TAAR1 agonist – human TAAR1 agonism; Q96RJ0; activation, % at 3 µM; CHO RD-HGA16 TAAR1, Fluo-8 calcium fluorescence; vehicle wells 0%, saturating PEA agonist 100%; 360,000 compounds, 0.99% hits;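 active = activation above the mean activation of all test compounds in the run plus 3 SD, cut at about 38% in these data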
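System: CHO RD-HGA16 cells carrying human TAAR1 plus Gα16; Incubation: 17-24 h seeding, 75 min 37 °C dye, 30 min RT; Measured by: Fluo-8 fluorescence, 5 s baseline then 140 s kinetic read; Control set: DMSO and PEA EC100; Replication: single well for each compound.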
TMEM16A act – activators or potentiators of mouse TMEM16A chloride channel; Q8BHY3; HEK293 TMEM16A/YFP-H148Q/I152L, iodide quench fluorescence; stronger effect = lower value; B-score at 10 µM; 340,000 compounds, 0.3% hits;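 active = fluorescence-ratio B-score plate-corrected deviation score at least 3 library SD below zero, with starting fluorescence score within 5 deviations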;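 also: channel opened by trigger with iodide after compound preincubation; score built on the fluorescence ratio of max minus min over baseline; more negative score means more quench and so TMEM16A activation or potentiation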
CRFBP-R2 agonist – agonists of human CRF-binding protein/CRF-R2 receptor complex; 350,000 compounds, 0.46% hits; activation, % at 13.2 µM; AID 588473; HEK293 CRF-R2/CRF-BP, calcium dye fluorescence (FLIPR); percent of saturating CRF peptide response;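 active = activation of at least 50%, plus an integration ratio under a set limit after plate pattern correction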;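 also: plate controls were neutral control wells without compound for no effect and CRF at EC100 for full effect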
TAAR1 nonsel count – counter-screen for TAAR1 antagonists: nonselective antagonists. shares compounds with TAAR1 antag. inhibition, % at 3 µM. 2,400 compounds, 77% hits. counterscreen cell line, calcium fluorescence, antagonist mode. AID 651780; in the data active = inhibition above about 22%;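 also: CHO-Ga16 host cells stimulated with ATP at an EC80 level; 0% = agonist EC80 plus vehicle and 100% = vehicle without agonist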
TAAR1 ant conf – confirmation of human TAAR1 antagonists. shares compounds with TAAR1 antag. TAAR1-expressing cells, fluorescence antagonist read-out. inhibition, % at 3 µM. 2,400 compounds, 40% hits. AID 651785; in the data active = inhibition above about 49%;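 also: CHO-Ga16 host cells challenged with agonist PEA near its EC80; 0% = agonist at EC80 plus vehicle and 100% = vehicle with no agonist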
Ga16 ag counter – nonselective Ga16 agonist in TAAR1 antagonist counter-screen; activation, % at 3 µM; 2,400 compounds, 18% hits; Ga16-expressing cells, calcium fluorescence, agonist counterscreen; shares compounds with TAAR1 antag; in the data active = activation above about 12%;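 also: 0% = vehicle wells and 100% = saturating stimulus response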
TAAR1 ag counter – TAAR1 agonism, antagonist counter-screen | shares compounds with TAAR1 antag | hTAAR1 cell line, fluorescence activation, agonist mode | activation, % at 3 µM | 2,400 compounds, 2% hits | AID 651955; in the data active = activation above about 37%;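 also: CHO cells stably expressing TAAR1 with calcium dye readout; 0% = DMSO vehicle and 100% = full agonist response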
Active calls of the source: *; i = inactive; · = no result shown. Compounds with a hit are over-represented: about 3.9% of the library has one in this group of screens.

SMILES | CRFR2-BP antag | TMEM16A inh | TAAR1 antag | TAAR1 agonist | TMEM16A act | CRFBP-R2 agonist | TAAR1 nonsel count | TAAR1 ant conf | Ga16 ag counter | TAAR1 ag counter
OCC[C@@H]1C[C@@H](O)[C@H](O)[C@@]2(CCc3ccccc3CO2)O1 | 7 | i | -4 | 19 | i | 0 | · | · | · | ·
OCC1(Cc2ccccc2)CCN(Cc2cnc(-c3cccc4ccccc34)nc2)CC1 | 1 | i | 15 | 7 | i | 0 | · | · | · | ·
COc1cccc(-c2nn(-c3ccc(C)cc3)cc2C(=O)N(C)CC(=O)Nc2cccc(F)c2)c1 | -10 | · | 61* | 4 | i | 8 | 29* | 33 | 4 | 6
CCc1nnc(NC(=O)C(c2ccccc2)c2ccccc2)s1 | -22 | i | -24 | 17 | i | -1 | · | · | · | ·
COc1cc(OC)c(N(C)S(=O)(=O)c2cccc(C(=O)Nc3nccs3)c2)cc1Cl | 0 | · | 63* | 10 | i | 0 | 28* | 45 | 8 | 3
COc1ccc(NC(=O)N(Cc2cc3cc(C)ccc3[nH]c2=O)CC2CCCO2)cc1 (stereo not given) | -12 | i | -15 | 0 | i | 1 | · | · | · | ·
CCOc1ccc(-c2ccc(/C=C3/C(=N)N4C(C)=CSC4=NC3=O)o2)c([N+](=O)[O-])c1 | -18 | i | 59* | 12 | i | 2 | 38* | 50* | 9 | 3
O=C(Cc1ccccc1F)Nc1ccc(SC(F)F)cc1 | 18 | i | 1 | 4 | i | 1 | · | · | · | ·
CN(CCOc1ccc(Cl)cc1)C(=O)c1cc(-c2ccco2)nc2ccccc12 | -14 | i | 74* | 15 | i | -1 | 40* | 59* | 9 | 9
COc1ccccc1CNC(=O)Cn1ccsc1=N | -3 | i | -10 | 2 | i | 2 | · | · | · | ·
C/C(=N\NC(=O)c1cc2ccccc2cc1O)c1cc2ccccc2o1 | 3 | 100* | 60* | 19 | i | 50 | 62* | 88* | 37* | 34
CN(c1ccccc1)S(=O)(=O)c1cccc(NC(=O)c2nn(C)c(=O)c3ccccc23)c1 | 7 | · | 59* | 10 | i | 0 | 25* | 41 | 6 | 6
COc1ccc(Cl)cc1NC(=O)CN(C)C(=O)c1cc(-c2ccncc2)nc2ccccc12 | -2 | i | 74* | 19 | i | -2 | 42* | 53* | 15* | 14
CC(C)(C)c1nc(CN2CCOCC2)ccc1O | 9 | i | 2 | 11 | · | -1 | · | · | · | ·
CCCCCn1c(SCC(=O)c2ccccc2)nc2cc(C(=O)NCC3CCCO3)ccc2c1=O (stereo not given) | -9 | · | -26 | 3 | i | -2 | · | · | · | ·
Cc1sc2ncnc(N3CCC(C(=O)Nc4cc(Cl)ccc4Cl)CC3)c2c1C | 5 | i | 63* | 1 | i | 2 | 30* | 42 | 3 | 0
O=C(CN1c2cccc3cccc(c23)S1(=O)=O)NCCc1ccccc1 | 18 | · | -12 | 4 | i | -9 | · | · | · | ·
CCOC(=O)C1=C(C)NC(C)=C(C(=O)OCC)C1C(=O)OCC(=O)NC1(C#N)CCCCC1 | -14 | i | 63* | 17 | i | 3 | 29* | 54* | 9 | 9
C=CCn1c(=NC(=O)c2cccc(N3C(=O)CCC3=O)c2)sc2cccc(OC)c21 | -15 | i | 74* | 18 | i | 1 | 27* | 52* | 11 | 10
